{"source": "ChEMBL document CHEMBL2086325", "about": "“Suppression of autoimmune arthritis by Celastrus-derived Celastrol through modulation of pro-inflammatory chemokines” (Bioorg Med Chem, 2012)", "key": {"[1]": {"species": "Rattus norvegicus", "assay": "Increase in CCR1 expression in sonicated Mtb-stimulated spleen adherent cells isolated from Lewis rat adjuvant-induced arthritis model pre-incubated with compound before stimulation with sonicated Mtb for 24 hrs by qPCR", "format": "functional, tissue-based", "how_it_was_run": "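Spleen adherent cells (1.5–2.0 × 10^6 cells/well) came from an untreated arthritic Lewis rat. They were restimulated 24 h with sonicated Mtb (10 μg/ml) with or without compound at 0.1 and 0.3 μM. CCR1 mRNA was measured by qPCR, normalized to HPRT and expressed as relative message.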"}, "[2]": {"test_system": "Rattus norvegicus", "assay": "Antiarthritic effect in Lewis rat adjuvant-induced arthritis model lymph node cells restimulated with sonicated Mtb post isolation assessed as reduction in MIP-1alpha production at 200 ug, ip starting from arthritis onset and continued uninterrupted until study end by cytokine multiplex assay", "format": "functional, organism-based", "how_it_was_run": "(§1)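 Male Lewis rats were immunized s.c. with heat-killed Mtb H37Ra (1.5 mg/rat) in mineral oil. From arthritis onset they received 200 μg/rat i.p. daily (DMSO stock diluted in PBS); controls got 1.2% DMSO in PBS. On d 18, draining lymph node or synovial-infiltrating cells were cultured at 1.5 × 10^6/well in 2% FBS medium ± sonicated Mtb (10 μg/ml) for 24 h. Supernatants were analysed by multiplex.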"}, "[3]": {"species": "Rattus norvegicus", "assay": "Increase in CCR1 protein surface expression in sonicated Mtb-stimulated spleen adherent cells isolated from Lewis rat adjuvant-induced arthritis model pre-incubated with 0.1 to 0.3 uM compound before stimulation with sonicated Mtb for 24 hrs by flow cytometry", "format": "functional, tissue-based", "how_it_was_run": "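Spleen adherent cells from arthritic rats were stimulated 24 h with sonicated Mtb in vitro, with or without compound. Cells were detached with TrypLE for 10 min, washed, and surface-stained 30 min with anti-CD11b/c PerCP-eFluor 710 and cross-reactive anti-human CCR1 Alexa Fluor 647. Cells were fixed in 1% formaldehyde and analysed by flow cytometry, with IgG2a/IgG2b isotype controls.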"}, "[4]": {"test_system": "Rattus norvegicus", "assay": "(§2) Antiarthritic effect in Lewis rat adjuvant-induced arthritis model synovial infiltrating cells restimulated with sonicated Mtb post isolation assessed as reduction in GRO/KC production at 200 ug, ip starting from arthritis onset and continued uninterrupted until study end by cytokine multiplex assay", "format": "functional, organism-based", "how_it_was_run": "as §1"}, "[5]": {"test_system": "Rattus norvegicus", "assay": "Antiarthritic effect in Lewis rat adjuvant-induced arthritis model lymph node cells restimulated with sonicated Mtb post isolation assessed as reduction in IL-1beta production at 200 ug, ip starting from arthritis onset and continued uninterrupted until study end by cytokine multiplex assay", "format": "functional, organism-based", "how_it_was_run": "as §1"}, "[6]": {"test_system": "Rattus norvegicus", "assay": "Antiarthritic effect in Lewis rat adjuvant-induced arthritis model lymph node cells restimulated with sonicated Mtb post isolation assessed as reduction in TNFalpha production at 200 ug, ip starting from arthritis onset and continued uninterrupted until study end by cytokine multiplex assay", "format": "functional, organism-based", "how_it_was_run": "as §1"}, "[7]": {"species": "Rattus norvegicus", "assay": "Antiarthritic effect in IL-1beta-stimulatedspleen adherent cells isolated from Lewis rat adjuvant-induced arthritis model assessed as reduction in MIP-1alpha production pre-incubated with compound for 30 mins before stimulation with IL-1beta for 48 hrs by multiplex assay", "format": "functional, tissue-based", "conditions": "Spleen"}, "[8]": {"test_system": "Rattus norvegicus", "assay": "Antiarthritic effect in Lewis rat adjuvant-induced arthritis model spleen adherent cells restimulated with sonicated Mtb post isolation assessed as reduction in GRO/KC production at 200 ug, ip starting from arthritis onset and continued uninterrupted until study end by cytokine multiplex assay", "format": "functional, organism-based", "how_it_was_run": "(§3)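 Mtb-immunized male Lewis rats were dosed 200 μg/rat i.p. daily from arthritis onset (vehicle: 1.2% DMSO/PBS). Spleen adherent cells were prepared on d 18, plated at 1.5 × 10^6/well in 2% FBS medium and restimulated with sonicated Mtb (10 μg/ml) for 24 h. Supernatant chemokines and cytokines were measured by Luminex multiplex. Mean ± SD of triplicates from 4–5 rats.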"}, "[9]": {"test_system": "Rattus norvegicus", "assay": "as §2, with “IL-1beta” for “GRO/KC”", "format": "functional, organism-based", "how_it_was_run": "as §1"}, "[10]": {"species": "Rattus norvegicus", "assay": "Antiarthritic effect in sonicated Mtb-stimulated spleen adherent cells isolated from Lewis rat adjuvant-induced arthritis model assessed as reduction in MIP-1alpha production pre-incubated with compound for 30 mins before stimulation with sonicated-Mtb for 48 hrs by multiplex assay", "format": "functional, tissue-based"}, "[11]": {"test_system": "Rattus norvegicus", "assay": "as §2, with “MIP-1alpha” for “GRO/KC”", "format": "functional, organism-based", "how_it_was_run": "as §1"}, "[12]": {"test_system": "Rattus norvegicus", "assay": "Antiarthritic effect in Lewis rat adjuvant-induced arthritis model lymph node cells restimulated with sonicated Mtb post isolation assessed as reduction in IL6 production at 200 ug, ip starting from arthritis onset and continued uninterrupted until study end by cytokine multiplex assay", "format": "functional, organism-based", "how_it_was_run": "as §1"}, "[13]": {"test_system": "Rattus norvegicus", "assay": "Antiarthritic effect in Lewis rat adjuvant-induced arthritis model spleen adherent cells restimulated with sonicated Mtb post isolation assessed as reduction in CCR2 expression at 200 ug, ip starting from arthritis onset and continued uninterrupted until study end by qPCR", "format": "functional, organism-based", "how_it_was_run": "(§4)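 From onset of Mtb-induced arthritis, rats received 200 μg/rat i.p. daily or vehicle. Spleen adherent cells harvested on d 18 (1.5–2.0 × 10^6 cells/well) were cultured in medium or with sonicated Mtb (10 μg/ml) for 24 h. Receptor mRNA was quantified by qPCR after TRIzol RNA isolation and cDNA synthesis, normalized to HGPRT and reported as relative message.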"}, "[14]": {"species": "Rattus norvegicus", "assay": "Antiarthritic effect in IL-1beta-stimulatedspleen adherent cells isolated from Lewis rat adjuvant-induced arthritis model assessed as reduction in MCP1 production pre-incubated with compound for 30 mins before stimulation with IL-1beta for 48 hrs by multiplex assay", "format": "functional, tissue-based", "conditions": "Spleen"}, "[15]": {"species": "Rattus norvegicus", "assay": "Antiarthritic effect in IL-1beta-stimulatedspleen adherent cells isolated from Lewis rat adjuvant-induced arthritis model assessed as reduction in RANTES production pre-incubated with compound for 30 mins before stimulation with IL-1beta for 48 hrs by multiplex assay", "format": "functional, tissue-based", "conditions": "Spleen"}, "[16]": {"species": "Rattus norvegicus", "assay": "Antiarthritic effect in sonicated Mtb-stimulated spleen adherent cells isolated from Lewis rat adjuvant-induced arthritis model assessed as reduction in GRO/KC production pre-incubated with compound for 30 mins before stimulation with sonicated-Mtb for 48 hrs by multiplex assay", "format": "functional, tissue-based"}, "[17]": {"test_system": "Rattus norvegicus", "assay": "Antiarthritic effect in Lewis rat adjuvant-induced arthritis model spleen adherent cells restimulated with sonicated Mtb post isolation assessed as reduction in MCP1 production at 200 ug, ip starting from arthritis onset and continued uninterrupted until study end by cytokine multiplex assay", "format": "functional, organism-based", "how_it_was_run": "as §3"}, "[18]": {"test_system": "Rattus norvegicus", "assay": "Antiarthritic effect in Lewis rat adjuvant-induced arthritis model serum assessed as reduction in RANTES production at 200 ug, ip starting from arthritis onset and continued uninterrupted until study end by cytokine multiplex assay", "format": "functional, organism-based", "how_it_was_run": "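Arthritic Lewis rats (Mtb 1.5 mg s.c. in mineral oil) were given 200 μg/rat i.p. daily from onset until the day before harvest; controls received DMSO/PBS vehicle. On d 18, blood was taken by cardiac puncture after euthanasia and serum stored at −80 °C. Serum pooled from 4 rats was assayed in triplicate by multiplex.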"}, "[19]": {"test_system": "Rattus norvegicus", "assay": "Antiarthritic effect in Lewis rat adjuvant-induced arthritis model spleen adherent cells restimulated with sonicated Mtb post isolation assessed as reduction in CXCR1 expression at 200 ug, ip starting from arthritis onset and continued uninterrupted until study end by qPCR analysis", "format": "functional, organism-based", "how_it_was_run": "as §4"}, "[20]": {"test_system": "Rattus norvegicus", "assay": "Antiarthritic effect in Lewis rat adjuvant-induced arthritis model synovial infiltrating cells restimulated with sonicated Mtb post isolation assessed as reduction in MCP1 production at 200 ug, ip starting from arthritis onset and continued uninterrupted until study end by cytokine multiplex assay", "format": "functional, organism-based", "how_it_was_run": "as §1"}, "[21]": {"test_system": "Rattus norvegicus", "assay": "Antiarthritic effect in Lewis rat adjuvant-induced arthritis model synovial infiltrating cells restimulated with sonicated Mtb post isolation assessed as reduction in IL6 production at 200 ug, ip starting from arthritis onset and continued uninterrupted until study end by cytokine multiplex assay", "format": "functional, organism-based", "how_it_was_run": "as §1"}}, "note": "The source made the active and inactive calls. The rule behind the calls is not given here.", "data": [{"molecule": "CC1=C(O)C(=O)C=C2C1=CC=C1[C@@]2(C)CC[C@@]2(C)[C@@H]3C[C@](C)(C(=O)O)CC[C@]3(C)CC[C@]12C", "note": "[CELASTROL]", "values": [{"measurement": "Activity", "setting": "[1]", "value": "Dose-dependent effect"}, {"measurement": "Activity", "setting": "[2]", "value": "inactive"}, {"measurement": "Activity", "setting": "[3]", "value": "Active"}, {"measurement": "Activity", "setting": "[4]", "value": "inactive"}, {"measurement": "Activity", "setting": "[5]", "value": "inactive"}, {"measurement": "Activity", "setting": "[6]", "value": "inactive"}, {"measurement": "Activity", "setting": "[7]", "value": "Dose-dependent effect"}, {"measurement": "Activity", "setting": "[8]", "value": "Active"}, {"measurement": "Activity", "setting": "[9]", "value": "inactive"}, {"measurement": "Activity", "setting": "[10]", "value": "Dose-dependent effect"}, {"measurement": "Activity", "setting": "[11]", "value": "inactive"}, {"measurement": "Activity", "setting": "[12]", "value": "inactive"}, {"measurement": "Activity", "setting": "[13]", "value": "Active"}, {"measurement": "Activity", "setting": "[14]", "value": "Dose-dependent effect"}, {"measurement": "Activity", "setting": "[15]", "value": "Dose-dependent effect"}, {"measurement": "Activity", "setting": "[16]", "value": "Dose-dependent effect"}, {"measurement": "Activity", "setting": "[17]", "value": "Active"}, {"measurement": "Activity", "setting": "[18]", "value": "Active"}, {"measurement": "Activity", "setting": "[19]", "value": "Active"}, {"measurement": "Activity", "setting": "[20]", "value": "inactive"}, {"measurement": "Activity", "setting": "[21]", "value": "inactive"}]}]}
